GASC1 inh: KDM4C (human) demethylase inhibition. Q9H3R0. GST-KDM4C 2-372, H3K9me3 peptide, LANCE TR-FRET. inhibition, % at 12.5 µM. actives 0.15% (n = 96,000);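 active = mean replicate inhibition above about 25%, with at least 55% of replicates also reaching it, limit read from the data, passing the limit was not always enough; inconclusive = only one of those two conditions met; inactive = neither condition met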
Target sequence (Q9H3R0 2-372 limits assumed): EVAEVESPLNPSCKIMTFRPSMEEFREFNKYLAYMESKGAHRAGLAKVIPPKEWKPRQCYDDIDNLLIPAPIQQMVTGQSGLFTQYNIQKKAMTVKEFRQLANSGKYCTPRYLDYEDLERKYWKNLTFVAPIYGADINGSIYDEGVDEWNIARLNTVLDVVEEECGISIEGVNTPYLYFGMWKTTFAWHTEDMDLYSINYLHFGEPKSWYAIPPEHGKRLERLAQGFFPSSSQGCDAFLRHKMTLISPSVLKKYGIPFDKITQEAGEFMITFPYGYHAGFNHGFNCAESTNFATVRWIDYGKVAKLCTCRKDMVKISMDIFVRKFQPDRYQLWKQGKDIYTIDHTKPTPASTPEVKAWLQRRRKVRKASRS
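Material: GST-tagged GASC-1 (JMJD2C) catalytic fragment, aa 2-372 / Quantity: enzyme final amount 10 nM / Medium: HEPES buffer, pH 7.5, plus ascorbate / Doses: one test concentration per compound / Incubation: 30 min reaction, 60 min detection, RT / Measured by: LANCE TR-FRET / Read-out: inhibition from TR-FRET ratio decrease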
T cruzi growth-1: inhibitors of T. cruzi proliferation; T. cruzi beta-gal in NIH3T3, GalScreen luminescence, 90 h; inhibition, % at 8.34 µM; actives 5.9% (n = 77,000); AID 624255;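 active = mean inhibition above about 93%, with at least 55% of replicates each passing it, limit read from the data, passing the limit was not always enough; inconclusive = only one of those two conditions holds; inactive = neither condition holds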
IDH1 R132H inh: blocks human IDH1 R132H reductase activity | O75874 | diaphorase/resazurin fluorescence, 60 min | inhibition, % at 10 µM | actives 0.18% (n = 70,000) | AID 624101; in the data active = inhibition above about 34%; inconclusive = no clear call, values can overlap the other calls; inactive = below about 11%;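 note: 0% = DMSO and 100% = no enzyme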
T cruzi growth-2: Trypanosoma cruzi proliferation inhibition; T. cruzi beta-gal in NIH3T3, GalScreen luminescence, 90 h; actives 72% (n = 5,600); inhibition, % at 8.35 µM; shares compounds with T cruzi growth-1; AID 651739;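 active = mean replicate inhibition above about 95% and at least 55% of replicates individually reaching it, limit read from the data; inconclusive = only one of the two criteria is met; inactive = neither criterion is met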
T cruzi growth-3: inhibitors of T. cruzi proliferation | inhibition, % at 2.09 µM | actives 21% (n = 5,600) | T. cruzi beta-gal in NIH3T3, GalScreen luminescence, 90 h | shares compounds with T cruzi growth-1;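 active = mean inhibition above about 95%, with at least 55% of replicates also reaching it, limit read from the data; inconclusive = meets just one of the two conditions; inactive = meets neither condition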;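 note: plate controls were neutral control median for no effect and positive control median for full effect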
3T3 cytotox: cytotoxicity in mouse NIH/3T3 fibroblasts | shares compounds with T cruzi growth-1 | cytotoxicity (signal decrease), % at 8.35 µM | NIH/3T3 viability, CellTiter-Glo ATP luminescence, 90 h | AID 651742 | actives 14% (n = 5,600);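 active = mean signal decrease across replicates above about 35% based on untreated-well scatter, with enough replicates individually passing, limit read from the data; inconclusive = no rule stated though some were filed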;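 note: 0% = median of neutral control wells and 100% = median of positive control wells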
NIH3T3 tox 2: cytotoxicity in mouse NIH/3T3 fibroblasts. NIH/3T3 viability, CellTiter-Glo ATP luminescence, 90 h. shares compounds with T cruzi growth-1. inhibition, % at 24.9 µM. actives 56% (n = 5,600);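 active = mean loss of cell viability signal at or above a set limit, and enough replicates individually reaching it; inconclusive = meets only the mean limit or only the replicate share; inactive = meets neither condition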;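 note: 0% = median of neutral control wells and 100% = median of positive control wells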
* hit, by the source's call; ? = inconclusive; . = no result shown. The sample as a whole holds a higher share of hits than the screen did.

SMILES	GASC1 inh	T cruzi growth-1	IDH1 R132H inh	T cruzi growth-2	T cruzi growth-3	3T3 cytotox	NIH3T3 tox 2
CNC[C@@H]1[C@H](c2ccccc2)[C@H](CO)N1C(=O)Nc1cccc(OC)c1	-3.0	44.1	.	.	.	.	.
N#C[C@H]1[C@H](c2ccc(C3=CCCCC3)cc2)[C@@H](CO)N1C(=O)c1ccccn1	-2.4	51.8	.	.	.	.	.
C[C@H](CO)N1C[C@H](C)[C@@H](CN(C)S(=O)(=O)c2ccc(Cl)cc2)OCCCC[C@H](C)Oc2ccc(NS(=O)(=O)c3ccc(F)cc3)cc2C1=O	-0.3	98.2	.	.	.	.	.
CS(=O)(=O)N(CC(=O)Nc1cccc([N+](=O)[O-])c1)c1cc(Cl)c(Cl)cc1Cl	.	.	-0.2	.	.	.	.
C[C@H]1CCCCO[C@@H](CN(C)C(=O)C2CCCCC2)[C@@H](C)CN([C@@H](C)CO)C(=O)c2cc(NC(=O)Nc3ccc(C(F)(F)F)cc3)ccc2O1	-0.4	120.4*	3.1	95.7*	115.2*	-13.0	7.3
CN(C)C(=O)c1ccc(-c2ccc3c(c2)[C@H]2[C@H](CCN2C(=O)C2CC2)[C@H](CO)N3C)cc1	12.0	17.5	.	.	.	.	.
C[C@@H]1CCCCO[C@@H](CN(C)CC2CCCCC2)[C@@H](C)CN([C@H](C)CO)C(=O)c2cc(NC(=O)Nc3ccc(F)cc3)ccc2O1	10.8	116.9*	.	99.9*	109.2*	29.4	103.2*
COc1ccc(S(=O)(=O)N(C)C[C@@H]2Oc3cc(Br)ccc3S(=O)(=O)N([C@H](C)CO)C[C@@H]2C)cc1	-1.8	?	.	101.3*	39.4	14.7	61.4*
CCc1cnc(N2[C@H](CO)[C@@H](c3ccc(-c4cccc(F)c4)cc3)[C@@H]2C#N)s1	-1.0	84.8	.	.	.	.	.
CC(C)(O)C1Oc2cc3occ(-c4ccc(O)cc4)c(=O)c3c(O)c2C1O (stereo unspecified)	.	.	-0.2	.	.	.	.
OC[C@H]1[C@@H](c2ccc(-c3ccccc3F)cc2)[C@H]2CN(Cc3cccnc3)CCCCN21	0.4	54.4	.	.	.	.	.
Cc1cc(=O)n2[nH]c(NCc3cccc([N+](=O)[O-])c3)nc2n1	.	.	0.3	.	.	.	.
O=C(Nc1cccc(F)c1)N1CCCCN2[C@@H](CO)[C@@H](c3ccc(-c4ccncc4)cc3)[C@@H]2C1	-0.5	?	.	104.5*	82.9	22.6	43.1*
CC(C)CC#Cc1ccc2c(c1)O[C@H](CN(C)Cc1ccc(F)cc1)[C@@H](C)CN([C@H](C)CO)S2(=O)=O	0.3	49.2	0.6	.	.	.	.
Fc1ccc(N(Cc2nc3ccccc3[nH]2)Cc2nc3ccccc3[nH]2)cc1	.	.	0.0	.	.	.	.
COc1cc(OC)c(C2=NOC(C(=O)NCC3CCCO3)C2)cc1Cl (stereo unspecified)	.	.	0.0	.	.	.	.
C[C@@H]1CN([C@H](C)CO)C(=O)c2cc(NS(=O)(=O)c3ccccc3)ccc2O[C@@H](C)CCCCO[C@@H]1CN(C)S(=O)(=O)c1ccc(Cl)cc1	-0.3	?	-2.7	.	.	.	.
CC(C)NC(=O)N1CCCCN2[C@H](CO)[C@@H](c3ccc(C#Cc4ccccc4F)cc3)[C@@H]2C1	-0.7	102.2*	.	108.2*	84.5	15.7	104.8*
COc1cccc(C#Cc2ccc([C@H]3[C@@H](C#N)N(C(=O)C4CC4)[C@@H]3CO)cc2)c1	0.4	99.7*	.	99.1*	106.7*	-0.4	16.3
Cc1cc(C(=O)Nc2cccc3c2O[C@@H](CN(C)Cc2ccc(Oc4ccccc4)cc2)[C@H](C)CN([C@H](C)CO)C3=O)n(C)n1	9.5	104.5*	.	103.8*	58.9	15.1	104.3*
C[C@@H]1CCCCO[C@H](CN(C)Cc2ccc3c(c2)OCO3)[C@H](C)CN([C@H](C)CO)C(=O)c2cc(NC(=O)c3ccncc3)ccc2O1	5.1	114.2*	2.4	101.7*	14.7	-4.4	-9.2
Cc1c(C(=O)C2C(=O)C(=O)N(Cc3cccnc3)C2c2ccccn2)cnn1-c1ccccc1 (stereo unspecified)	.	.	-0.1	.	.	.	.

Source: PubChem
